The results in this text go back to ChEMBL document CHEMBL4014308, “Amphiphilic Tobramycin-Lysine Conjugates Sensitize Multidrug Resistant Gram-Negative Bacteria to Rifampicin and Minocycline” (J Med Chem, 2017).

Each structure is given as a SMILES string. ≈ marks a conversion by molar mass, not a printed value. Calls of active or inactive are those of the source. The rule behind the calls is not given here.

Usually MIC stands for the lowest concentration found to suppress growth. Higher therefore signals a need for much substance.

Format in all cases: functional
Assay [1] deals with Staphylococcus epidermidis. Description: Antibacterial activity against methicillin-resistant Staphylococcus epidermidis isolate CAN-ICU 61589 after 18 hrs by microtiter dilution assay. The note with it: isolate CAN-ICU 61589, 18 h. The procedure, abridged:
(§1)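 Broth microdilution following CLSI guidelines. An overnight culture was adjusted to 0.5 McFarland in saline, then diluted 1:50 in Mueller-Hinton broth. This inoculum was added in equal volume to 2-fold serial dilutions of agent in MHB and incubated 18 h at 37 °C. MIC was the lowest concentration with no visible growth.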

Assay [2] deals with Escherichia coli. In words: Antibacterial activity against amikacin-resistant Escherichia coli isolate CAN-ICU 63074 after 18 hrs by microtiter dilution assay. Conditions: isolate CAN-ICU 63074, 18 h. The procedure, abridged:
as §1

The subject of assay [3] is Escherichia coli. Description: Antibacterial activity against gentamicin-resistant Escherichia coli isolate CAN-ICU 61714 after 18 hrs by microtiter dilution assay. Conditions: isolate CAN-ICU 61714, 18 h. An outline of the steps: as §1
The test system of assay [4] is Pseudomonas aeruginosa. Description: Antibacterial activity against Pseudomonas aeruginosa PAO1 after 18 hrs by microtiter dilution assay. Conditions: PAO1, 18 h. An outline of the steps: as §1
Assay [5] relates to Pseudomonas aeruginosa. In words: Antibacterial activity against gentamicin-resistant Pseudomonas aeruginosa isolate CAN-ICU 62308 after 18 hrs by microtiter dilution assay. The note with it: isolate CAN-ICU 62308, 18 h. An outline of the steps:
as §1

Assay [6] concerns Staphylococcus aureus. Description: Antibacterial activity against Staphylococcus aureus ATCC 29213 after 18 hrs by microtiter dilution assay. The note with it: ATCC 29213, 18 h. The procedure, abridged:
as §1

In assay [7] the test system is Pseudomonas aeruginosa. In words: Antibacterial activity against multidrug/extremely drug-resistant/colistin-susceptible Pseudomonas aeruginosa isolate 101885 after 18 hrs by microtiter dilution assay. The note with it: isolate 101885, 18 h. The procedure, abridged: as §1
In the next assay the test system is Streptococcus pneumoniae. In words: Antibacterial activity against Streptococcus pneumoniae ATCC 49619 after 18 hrs by microtiter dilution assay. Conditions: ATCC 49619, 18 h. The procedure, abridged: (§2)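 Broth microdilution per CLSI. Overnight culture adjusted to 0.5 McFarland in saline, diluted 1:50 in Mueller-Hinton broth, and added to an equal volume of 2-fold serial compound dilutions in MHB. Incubated 18 h at 37 °C. MIC taken as the lowest concentration with no visible growth.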

The subject of assay [8] is Stenotrophomonas maltophilia. Description: Antibacterial activity against Stenotrophomonas maltophilia isolate CAN-ICU 62584 after 18 hrs by microtiter dilution assay. The note with it: isolate CAN-ICU 62584, 18 h. The procedure, abridged: as §2
Assay [9] deals with Pseudomonas aeruginosa. Description: Antibacterial activity against multidrug/extremely drug-resistant/colistin-susceptible Pseudomonas aeruginosa isolate P262-101856 after 18 hrs by microtiter dilution assay. Conditions: isolate P262-101856, 18 h. An outline of the steps: as §1
Assay [10] relates to Escherichia coli. In words: Antibacterial activity against gentamicin/tobramycin/ciprofloxacin-resistant Escherichia coli isolate CANWARD-2011 97615 harboring AAC3-2A after 18 hrs by microtiter dilution assay. The note with it: isolate CANWARD-2011 97615, 18 h. An outline of the steps: as §1
Assay [11] relates to Pseudomonas aeruginosa. In words: Antibacterial activity against multidrug/extremely drug-resistant/colistin-susceptible Pseudomonas aeruginosa isolate P264-104354 after 18 hrs by microtiter dilution assay. The note with it: isolate P264-104354, 18 h. The procedure, abridged: as §1
Assay [12] relates to Pseudomonas aeruginosa. In words: Antibacterial activity against gentamicin/tobramycin-resistant Pseudomonas aeruginosa isolate CANWARD-2011 96846 after 18 hrs by microtiter dilution assay. The note with it: isolate CANWARD-2011 96846, 18 h. An outline of the steps: as §1
Assay [13] deals with Pseudomonas aeruginosa. Description: Antibacterial activity against Pseudomonas aeruginosa ATCC 27853 after 18 hrs by microtiter dilution assay. The note with it: ATCC 27853, 18 h. The procedure, abridged: as §2
Assay [14] concerns Pseudomonas aeruginosa. Description: Antibacterial activity against multidrug/extremely drug-resistant/colistin-susceptible Pseudomonas aeruginosa isolate 100036 after 18 hrs by microtiter dilution assay. The note with it: isolate 100036, 18 h. An outline of the steps:
as §1

The test system of another assay is Klebsiella pneumoniae. Description: Antibacterial activity against Klebsiella pneumoniae ATCC 13883 after 18 hrs by microtiter dilution assay. The note with it: ATCC 13883, 18 h. The procedure, abridged:
as §2

Assay [15] deals with Pseudomonas aeruginosa. In words: Synergistic antibacterial activity against Pseudomonas aeruginosa PAO1 after 18 hrs in presence of minocycline by checkerboard assay. An outline of the steps:
(§3)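 Checkerboard in MHB: antibiotic diluted along one axis and adjuvant along the other (10 × 7 matrix). Inoculum was a 1:50 dilution in MHB of a 0.5 McFarland saline suspension; incubated 18 h at 37 °C. Each FIC = concentration in the no-growth well divided by the MIC alone; FIC index = sum of both FICs. ≤0.5 synergy, 0.5–4 no interaction, ≥4 antagonism.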

For another assay, the system named is Enterococcus faecium. In words: Antibacterial activity against Enterococcus faecium ATCC 27270 after 18 hrs by microtiter dilution assay. The note with it: ATCC 27270, 18 h. An outline of the steps:
as §2

Assay [16] concerns Pseudomonas aeruginosa. Description: Antibacterial activity against multidrug/extremely drug-resistant/colistin-resistant Pseudomonas aeruginosa isolate 91433 after 18 hrs by microtiter dilution assay. The note with it: isolate 91433, 18 h. An outline of the steps:
as §1

Assay [17] concerns Escherichia coli. In words: Antibacterial activity against Escherichia coli ATCC 25922 after 18 hrs by microtiter dilution assay. The note with it: ATCC 25922, 18 h. The procedure, abridged: as §1
Assay [18] deals with Pseudomonas aeruginosa. In words: Antibacterial activity against multidrug/extremely drug-resistant/colistin-resistant Pseudomonas aeruginosa isolate 101243 after 18 hrs by microtiter dilution assay. Conditions: isolate 101243, 18 h. The procedure, abridged:
as §1

The subject of assay [19] is Pseudomonas aeruginosa. Description: Antibacterial activity against multidrug/extremely drug-resistant/colistin-susceptible Pseudomonas aeruginosa isolate P259-96918 after 18 hrs by microtiter dilution assay. Conditions: isolate P259-96918, 18 h. The procedure, abridged: as §1
The test system of assay [20] is Staphylococcus epidermidis. Description: Antibacterial activity against methicillin-susceptible Staphylococcus epidermidis isolate CANWARD-2008 81388 after 18 hrs by microtiter dilution assay. Conditions: isolate CANWARD-2008 81388, 18 h. An outline of the steps: as §1
For the next assay, the system named is Acinetobacter baumannii. In words: Antibacterial activity against Acinetobacter baumannii isolate CAN-ICU 63169 after 18 hrs by microtiter dilution assay. The note with it: isolate CAN-ICU 63169, 18 h. An outline of the steps:
as §2

The subject of a further assay is Enterococcus faecalis. Description: Antibacterial activity against Enterococcus faecalis ATCC 29212 after 18 hrs by microtiter dilution assay. Conditions: ATCC 29212, 18 h. The procedure, abridged:
as §2

Assay [21] has as its system Staphylococcus aureus. Description: Antibacterial activity against methicillin resistant Staphylococcus aureus ATCC 33592 after 18 hrs by microtiter dilution assay. Conditions: ATCC 33592, 18 h. The procedure, abridged: as §1
The test system of assay [22] is Pseudomonas aeruginosa. In words: Synergistic antibacterial activity against Pseudomonas aeruginosa PAO1 after 18 hrs in presence of rifampicin by checkerboard assay. An outline of the steps:
as §3

Regarding `Cc1nnc(SCC2=C(C(=O)O)N3C(=O)[C@@H](NC(=O)Cn4cnnn4)[C@H]3SC2)s1` [CEFAZOLIN], the figures for the MIC (in assay [1]; against Escherichia coli [2]; against Escherichia coli [3]) were over 32 µg/mL, 32 µg/mL (≈ 70.4 µM) and 32 µg/mL (≈ 70.4 µM), respectively.

For `CN[C@H](CC(C)C)C(=O)N[C@H]1C(=O)N[C@@H](CC(N)=O)C(=O)N[C@H]2C(=O)N[C@H]3C(=O)N[C@H](C(=O)N[C@H](C(=O)O)c4cc(O)cc(O)c4-c4cc3ccc4O)[C@H](O)c3ccc(c(Cl)c3)Oc3cc2cc(c3O[C@@H]2O[C@H](CO)[C@@H](O)[C@H](O)[C@H]2O[C@H]2C[C@](C)(N)[C@H](O)[C@H](C)O2)Oc2ccc(cc2Cl)[C@H]1O` [VANCOMYCIN], in the assay on Pseudomonas aeruginosa [4], the minimum inhibitory concentration (MIC) was over 1020 µg/mL.

Turning to `Cl.Cl.Cl.Cl.Cl.Cl.Cl.NCCCC[C@H](N)C(=O)N(CCCCO[C@@H]1[C@@H](O[C@H]2O[C@H](CO)[C@@H](O)[C@H](N)[C@H]2O)[C@H](N)C[C@H](N)[C@H]1O[C@H]1O[C@H](CN)[C@@H](O)C[C@H]1N)Cc1c2ccccc2c(Cl)c2ccccc12`, the MIC is 64 µg/mL against Pseudomonas aeruginosa [5]; 64 µg/mL against Staphylococcus aureus [6]; 256 µg/mL with Pseudomonas aeruginosa [7]; over 128 µg/mL in the assay on Streptococcus pneumoniae; 32 µg/mL in assay [1]; over 128 µg/mL in [8]. Further, the MIC in the assay on Pseudomonas aeruginosa [9] was over 512 µg/mL; against Escherichia coli [10] it was 64 µg/mL; in the assay with Pseudomonas aeruginosa [11], over 512 µg/mL; against Pseudomonas aeruginosa [12], over 128 µg/mL; with Pseudomonas aeruginosa [13], over 128 µg/mL; in the assay on Escherichia coli [2], 64 µg/mL. Also, the minimal inhibitory concentration (MIC) was 64 µg/mL against Escherichia coli [3]; over 512 µg/mL in the assay on Pseudomonas aeruginosa [14]; 128 µg/mL against Klebsiella pneumoniae; over 128 µg/mL with Enterococcus faecium; over 512 µg/mL with Pseudomonas aeruginosa [4]; 32 µg/mL in the assay on Pseudomonas aeruginosa [16]. For the same compound, the MIC was 32 µg/mL in the assay on Escherichia coli [17]; 256 µg/mL in the assay with Pseudomonas aeruginosa [18]; over 512 µg/mL in the assay on Pseudomonas aeruginosa [19]; 16 µg/mL in assay [20]; over 128 µg/mL in the assay on Acinetobacter baumannii; over 128 µg/mL against Enterococcus faecalis. The MIC with Staphylococcus aureus [21] amounted to 64 µg/mL. For the same compound, the outcome in the assay with Pseudomonas aeruginosa [15] and with Pseudomonas aeruginosa [22] was inactive.

Take `Cl.Cl.Cl.Cl.Cl.Cl.Cl.NCCCC[C@H](N)C(=O)N(CCCCCCCCOC1[C@@H](O[C@H]2O[C@H](CO)[C@@H](O)[C@H](N)[C@H]2O)[C@H](N)C[C@H](N)[C@H]1O[C@H]1O[C@H](CN)[C@@H](O)C[C@H]1N)Cc1c2ccccc2c(Cl)c2ccccc12` (single isomer, unassigned): the MIC against Pseudomonas aeruginosa [5] was 16 µg/mL; against Staphylococcus aureus [6] it was 16 µg/mL; in the assay with Pseudomonas aeruginosa [7] it was 64 µg/mL; against Streptococcus pneumoniae it was 128 µg/mL; in [1], 8 µg/mL; in assay [8], over 128 µg/mL. The MIC in the assay on Pseudomonas aeruginosa [9] is 128 µg/mL; against Escherichia coli [10], 32 µg/mL; against Pseudomonas aeruginosa [11], 256 µg/mL; in the assay on Pseudomonas aeruginosa [12], 64 µg/mL; in the assay with Pseudomonas aeruginosa [13], over 128 µg/mL; in the assay with Escherichia coli [2] it was 128 µg/mL. Further, the minimal inhibitory concentration (MIC) was 32 µg/mL against Escherichia coli [3]; 512 µg/mL with Pseudomonas aeruginosa [14]; over 128 µg/mL with Klebsiella pneumoniae; 16 µg/mL in the assay on Enterococcus faecium; 128 µg/mL against Pseudomonas aeruginosa [4]; 8 µg/mL against Pseudomonas aeruginosa [16]. In addition, the MIC is 16 µg/mL with Escherichia coli [17]; 32 µg/mL against Pseudomonas aeruginosa [18]; 512 µg/mL against Pseudomonas aeruginosa [19]; 8 µg/mL in [20]; over 128 µg/mL with Acinetobacter baumannii; 64 µg/mL with Enterococcus faecalis. This compound gave a minimal inhibitory concentration (MIC) against Staphylococcus aureus [21] of 16 µg/mL. Besides, the outcome with Pseudomonas aeruginosa [15] and in the assay on Pseudomonas aeruginosa [22] was Active.

With `C[C@@H](O)[C@H]1C(=O)N2C(C(=O)O)=C(S[C@@H]3CN[C@H](C(=O)N(C)C)C3)[C@H](C)[C@H]12` [MEROPENEM], the minimum inhibitory concentration (MIC) in the assay with Pseudomonas aeruginosa [4] turned out to be 0.5 µg/mL (≈ 1.3 µM).

For `CC(C)(O/N=C(\C(=O)N[C@@H]1C(=O)N2C(C(=O)[O-])=C(C[n+]3ccccc3)CS[C@H]12)c1csc(N)n1)C(=O)O` [CEFTAZIDIME], the MIC is 8 µg/mL (≈ 14.6 µM) against Pseudomonas aeruginosa [7]; over 32 µg/mL in [1]; 16 µg/mL (≈ 29.3 µM) in the assay with Pseudomonas aeruginosa [9]; 64 µg/mL (≈ 117 µM) against Pseudomonas aeruginosa [11]; 8 µg/mL (≈ 14.6 µM) with Pseudomonas aeruginosa [14]; 2 µg/mL (≈ 3.66 µM) against Pseudomonas aeruginosa [4]. Also, the minimal inhibitory concentration (MIC) in the assay on Pseudomonas aeruginosa [16] turned out to be 256 µg/mL (≈ 468 µM); with Pseudomonas aeruginosa [18] it was 64 µg/mL (≈ 117 µM); in the assay with Pseudomonas aeruginosa [19] it was 512 µg/mL (≈ 937 µM).

Regarding `COc1cc(Cc2cnc(N)nc2N)cc(OC)c1OC` [TRIMETHOPRIM], the MIC with Pseudomonas aeruginosa [7] was over 512 µg/mL; against Pseudomonas aeruginosa [9], over 1020 µg/mL; in the assay with Pseudomonas aeruginosa [11], 256 µg/mL (≈ 882 µM); in the assay with Pseudomonas aeruginosa [14] it was 256 µg/mL (≈ 882 µM); against Pseudomonas aeruginosa [4] it was 256 µg/mL (≈ 882 µM); in the assay with Pseudomonas aeruginosa [16], 512 µg/mL (≈ 1760 µM). Further, the minimum inhibitory concentration (MIC) in the assay with Pseudomonas aeruginosa [18] came to 1020 µg/mL (≈ 3530 µM); in the assay with Pseudomonas aeruginosa [19], 512 µg/mL (≈ 1760 µM).
